Columns and labels:
[1] = biological target: Epidermal growth factor receptor (Homo sapiens, UniProt P00533); test: Inhibition of tyrosine phosphorylation activity of the epidermal growth factor receptor (EGFR) tyrosine kinase from human A-431 carcinoma cell-shed membrane vesicles
A-431 = test: Inhibition of A431 human epidermoid carcinoma cell proliferation; assay type: functional, cell-based
In short: (§1)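 Cells kept in dMEM/F12 (50:50) with 10% fetal bovine serum. 2 × 10⁴ cells were seeded into wells holding compound dilutions in DMSO and exposed for 72 h at 37 °C under 5% CO₂. Growth was read by electronic cell count. IC50 is the concentration giving 50% growth inhibition, as the mean of two separate duplicate determinations.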

K562 = test: Inhibition of K562 chronic myelogenous leukemia cell proliferation; assay type: functional, cell-based; conditions: Homo sapiens; in short: as §1
[2] = biological target: Platelet-derived growth factor receptor (Mus musculus, UniProt P05622+P26618); test: Inhibition of PDGF receptor autophosphorylation in mouse fibroblasts; assay type: protein-complex assay
In short: (§2)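 Confluent Swiss 3T3 fibroblasts were pretreated 2 h with graded compound concentrations, then stimulated 5 min with EGF or PDGF. Monolayers were lysed in boiling Laemmli buffer and resolved on 4–20% SDS gels. Blots were probed with antiphosphotyrosine antibody (1 μg/mL) and [¹²⁵I]protein A, and receptor autophosphorylation was quantified by densitometry. IC50 is 50% inhibition of autophosphorylation.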

[3] = biological target: Epidermal growth factor receptor (Mus musculus, UniProt Q01279); test: Inhibition of epidermal growth factor receptor (EGFR-mediated tyrosine autophosphorylation in mouse fibroblasts.; in short: as §2
Sequence of Epidermal growth factor receptor (Mus musculus, UniProt Q01279) (Q01279 whole entry): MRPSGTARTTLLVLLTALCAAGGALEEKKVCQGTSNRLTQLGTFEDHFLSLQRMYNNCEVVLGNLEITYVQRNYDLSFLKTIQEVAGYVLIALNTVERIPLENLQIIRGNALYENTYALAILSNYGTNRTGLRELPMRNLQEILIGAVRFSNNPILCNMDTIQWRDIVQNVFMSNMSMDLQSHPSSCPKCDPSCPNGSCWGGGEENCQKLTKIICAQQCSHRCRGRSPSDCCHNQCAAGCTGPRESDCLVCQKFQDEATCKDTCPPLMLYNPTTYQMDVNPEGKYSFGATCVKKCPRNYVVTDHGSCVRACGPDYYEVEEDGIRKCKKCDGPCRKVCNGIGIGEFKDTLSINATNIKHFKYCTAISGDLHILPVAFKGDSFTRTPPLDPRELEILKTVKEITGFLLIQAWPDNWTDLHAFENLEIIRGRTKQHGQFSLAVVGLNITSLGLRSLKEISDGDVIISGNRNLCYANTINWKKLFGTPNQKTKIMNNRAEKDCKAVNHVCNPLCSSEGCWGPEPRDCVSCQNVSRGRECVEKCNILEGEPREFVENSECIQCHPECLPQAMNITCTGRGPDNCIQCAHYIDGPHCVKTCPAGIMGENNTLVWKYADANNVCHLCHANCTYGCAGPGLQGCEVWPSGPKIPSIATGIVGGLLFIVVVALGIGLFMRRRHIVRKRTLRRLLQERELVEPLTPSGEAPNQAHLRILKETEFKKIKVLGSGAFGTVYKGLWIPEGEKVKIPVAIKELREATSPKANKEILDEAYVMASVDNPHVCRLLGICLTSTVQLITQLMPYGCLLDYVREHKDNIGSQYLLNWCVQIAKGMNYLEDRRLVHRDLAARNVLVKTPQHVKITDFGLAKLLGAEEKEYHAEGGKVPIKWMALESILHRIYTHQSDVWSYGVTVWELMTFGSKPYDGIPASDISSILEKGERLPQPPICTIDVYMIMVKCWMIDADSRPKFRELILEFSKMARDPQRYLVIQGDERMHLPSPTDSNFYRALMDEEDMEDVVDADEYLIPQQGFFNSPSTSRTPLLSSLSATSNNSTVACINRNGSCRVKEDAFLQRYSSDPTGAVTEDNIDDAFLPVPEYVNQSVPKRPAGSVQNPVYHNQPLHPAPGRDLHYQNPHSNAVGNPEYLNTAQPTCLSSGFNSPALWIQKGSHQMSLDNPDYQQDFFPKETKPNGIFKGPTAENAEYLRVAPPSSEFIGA

Swiss 3T3 (Mus musculus) = test: Inhibition of Swiss 3T3 Mouse fibroblast proliferation
KG-1 = test: Inhibition of kg1A acute myelogenous leukemia cell proliferation; assay type: functional, cell-based; conditions: Homo sapiens; in short: as §1

Sequence of Epidermal growth factor receptor (Homo sapiens, UniProt P00533) (P00533 whole entry): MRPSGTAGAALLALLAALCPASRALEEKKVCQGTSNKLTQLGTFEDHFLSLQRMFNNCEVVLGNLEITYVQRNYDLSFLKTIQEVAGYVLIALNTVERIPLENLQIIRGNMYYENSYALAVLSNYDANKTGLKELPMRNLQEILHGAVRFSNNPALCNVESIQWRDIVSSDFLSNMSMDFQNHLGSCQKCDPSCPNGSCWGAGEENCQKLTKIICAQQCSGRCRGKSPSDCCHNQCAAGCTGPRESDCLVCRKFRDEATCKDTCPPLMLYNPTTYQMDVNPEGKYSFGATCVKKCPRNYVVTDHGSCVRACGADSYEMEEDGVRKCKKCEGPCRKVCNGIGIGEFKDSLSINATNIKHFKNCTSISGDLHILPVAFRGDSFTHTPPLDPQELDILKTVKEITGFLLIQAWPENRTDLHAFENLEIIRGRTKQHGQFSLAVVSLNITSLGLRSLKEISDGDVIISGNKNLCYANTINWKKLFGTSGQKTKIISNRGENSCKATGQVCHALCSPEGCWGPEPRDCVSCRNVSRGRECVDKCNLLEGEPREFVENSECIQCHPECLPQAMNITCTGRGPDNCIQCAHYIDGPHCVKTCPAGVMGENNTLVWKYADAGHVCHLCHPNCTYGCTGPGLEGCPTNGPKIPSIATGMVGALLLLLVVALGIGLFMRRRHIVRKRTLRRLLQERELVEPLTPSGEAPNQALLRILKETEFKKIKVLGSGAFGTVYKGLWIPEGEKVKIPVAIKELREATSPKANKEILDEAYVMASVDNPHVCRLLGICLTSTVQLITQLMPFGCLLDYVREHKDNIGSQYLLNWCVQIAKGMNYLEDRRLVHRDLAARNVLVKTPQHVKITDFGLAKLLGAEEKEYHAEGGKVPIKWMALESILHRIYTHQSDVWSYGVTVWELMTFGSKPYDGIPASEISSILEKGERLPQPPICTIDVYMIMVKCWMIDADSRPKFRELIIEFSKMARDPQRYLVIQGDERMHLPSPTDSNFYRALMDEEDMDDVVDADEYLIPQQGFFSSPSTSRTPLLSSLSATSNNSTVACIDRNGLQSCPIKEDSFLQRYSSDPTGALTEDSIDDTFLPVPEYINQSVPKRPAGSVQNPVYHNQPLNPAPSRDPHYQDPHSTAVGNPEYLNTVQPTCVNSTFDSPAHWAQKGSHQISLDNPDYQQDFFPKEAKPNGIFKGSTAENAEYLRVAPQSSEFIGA

| Compound | IC50 [1] [µM] | IC50 (Swiss 3T3 (Mus musculus)) [µM] | further results |
| --- | --- | --- | --- |
| Cn1c(SSc2c(C(=O)Nc3ccccc3)c3cc(C(F)(F)F)ccc3n2C)c(C(=O)Nc2ccccc2)c2cc(C(F)(F)F)ccc21 | > 100 |  |  |
| CSc1c(C(=O)Nc2ccccc2)c2ccccc2n1C | > 100 |  |  |
| Cn1c(SSc2c(C(=O)Nc3ccccc3)c3c(Cl)cccc3n2C)c(C(=O)Nc2ccccc2)c2c(Cl)cccc21 | 100 |  |  |
| Cn1c(SSc2c(C(=O)Nc3ccccc3)c3ccccc3n2C)c(C(=O)Nc2ccccc2)c2ccccc21 | 10 | 12 | IC50 (A-431): 14 µM; IC50 (K562): 18 µM; IC50 [2]: > 100 µM; IC50 [3]: > 100 µM; IC50 (KG-1): 12 µM |
| Cn1c(SSc2c(C(=O)Nc3ccccc3)c3cc(F)ccc3n2C)c(C(=O)Nc2ccccc2)c2cc(F)ccc21 | > 100 |  |  |
| Cn1c(SSc2ccccc2)c(C(=O)Nc2ccccc2)c2ccccc21 | > 100 |  |  |
| COc1cccc2c1c(C(=O)Nc1ccccc1)c(SSc1c(C(=O)Nc3ccccc3)c3c(OC)cccc3n1C)n2C | > 100 | 1.9 |  |
| COc1cccc2c(C(=O)Nc3ccccc3)c(SSc3c(C(=O)Nc4ccccc4)c4cccc(OC)c4n3C)n(C)c12 |  | 24 | IC50 [2]: > 100 µM; IC50 [3]: > 100 µM |
| Cc1cccc2c(C(=O)Nc3ccccc3)c(SSc3c(C(=O)Nc4ccccc4)c4cccc(C)c4n3C)n(C)c12 | > 100 |  |  |
| Cn1c(SSc2c(C(=O)Nc3ccccc3)c3cccc(Cl)c3n2C)c(C(=O)Nc2ccccc2)c2cccc(Cl)c21 | > 100 |  |  |
| Cc1ccc2c(c1)c(C(=O)Nc1ccccc1)c(SSc1c(C(=O)Nc3ccccc3)c3cc(C)ccc3n1C)n2C | > 100 | 22 |  |
| Cc1cccc2c1c(C(=O)Nc1ccccc1)c(SSc1c(C(=O)Nc3ccccc3)c3c(C)cccc3n1C)n2C | > 100 | 4 |  |
| CC(=O)Oc1cccc2c(C(=O)Nc3ccccc3)c(SSc3c(C(=O)Nc4ccccc4)c4cccc(OC(C)=O)c4n3C)n(C)c12 | 9.9 |  |  |
| Cn1c(SSc2c(C(=O)Nc3ccccc3)c3ccc(Cl)cc3n2C)c(C(=O)Nc2ccccc2)c2ccc(Cl)cc21 | > 100 |  |  |
| Cn1c(SSc2c(C(=O)Nc3ccccc3)c3cccnc3n2C)c(C(=O)Nc2ccccc2)c2cccnc21 |  | 10 | IC50 [2]: > 25 µM; IC50 [3]: > 25 µM |
| COc1ccc2c(C(=O)Nc3ccccc3)c(SSc3c(C(=O)Nc4ccccc4)c4ccc(OC)cc4n3C)n(C)c2c1 |  | 17 | IC50 [2]: > 100 µM |
| CN1C(=S)C(C(=O)Nc2ccccc2)c2ccccc21 (centres undefined) |  | 64 | IC50 (A-431): 15 µM; IC50 (K562): 32 µM; IC50 [2]: 17 µM; IC50 [3]: > 100 µM; IC50 (KG-1): 38 µM |
| Cc1ccc2c(C(=O)Nc3ccccc3)c(SSc3c(C(=O)Nc4ccccc4)c4ccc(C)cc4n3C)n(C)c2c1 | > 100 | 96 |  |
| CC(=O)Oc1ccc2c(C(=O)Nc3ccccc3)c(SSc3c(C(=O)Nc4ccccc4)c4ccc(OC(C)=O)cc4n3C)n(C)c2c1 | > 100 |  |  |
| CC(=O)Oc1cccc2c1c(C(=O)Nc1ccccc1)c(SSc1c(C(=O)Nc3ccccc3)c3c(OC(C)=O)cccc3n1C)n2C | 20 |  |  |
| Cn1c(SSCc2ccccc2)c(C(=O)Nc2ccccc2)c2ccccc21 | > 100 |  |  |
| Cn1c(SSc2c(C(=O)Nc3ccccc3)c3cc(O)ccc3n2C)c(C(=O)Nc2ccccc2)c2cc(O)ccc21 | 40.5 |  |  |
| Cn1c(SSc2c(C(=O)Nc3ccccc3)c3cc([N+](=O)[O-])ccc3n2C)c(C(=O)Nc2ccccc2)c2cc([N+](=O)[O-])ccc21 | 5 |  |  |
| Cn1c(SSc2c(C(=O)Nc3ccccc3)c3cccc(O)c3n2C)c(C(=O)Nc2ccccc2)c2cccc(O)c21 | 100 |  |  |
| CN1C(=S)C(C(=O)Nc2ccccc2)c2cc(Cl)ccc21 (centres undefined) | > 100 |  |  |
| CN1C(=S)C(C)(C(=O)Nc2ccccc2)c2ccccc21 (centres undefined) | > 100 |  |  |
| COc1ccc2c(c1)c(C(=O)Nc1ccccc1)c(SSc1c(C(=O)Nc3ccccc3)c3cc(OC)ccc3n1C)n2C | > 100 | 20 |  |
| CN1C(=S)C(C(=O)Nc2ccccc2)c2cccnc21 (centres undefined) | > 100 |  |  |

— ChEMBL document CHEMBL1127560, “Tyrosine kinase inhibitors. 3. Structure-activity relationships for inhibition of protein tyrosine kinases by nuclear-substituted derivatives of 2,2'-dithiobis(1-methyl-N-phenyl-1H-indole-3-carboxamide)” (J Med Chem, 1994)
